# Measured values reported in PubChem BioAssay AID504677 (The Scripps Research Institute Molecular Screening Center, 2011).
# Calls of active or inactive are those of the source.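 Rule for the calls: active = compounds with IC50 half-inhibiting concentration of 10 µM or lower; inactive = IC50 above 10 µM.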
# Tested on: E. coli V3065 expressing H. pylori AddAB, T4 phage, OD growth
# Assay: H. pylori AddAB complex inhibitors in E. coli, late-stage follow-up, absorbance, E. coli V3065, T4 phage, powder samples (AID 504677)
# Procedure, shortened: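 System: addAB+ E. coli strain V3065; Dosing: threefold dilution series from nominal top dose 118.6 µM; Schedule: 60 min pre-incubation, 18 h at 37 °C; Measured by: OD600 absorbance; Evaluation: IC50 from fitted % inhibition curve; Controls: ciprofloxacin wells as high control, DMSO wells as low control; Replicates: triplicate.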
row,SMILES,IC50
1,O=C(Nc1ccc(N2CCOCC2)cc1)c1ccc([N+](=O)[O-])o1,11.8 µM (inactive)
2,O=C(OCC(=O)c1cccs1)c1ccc([N+](=O)[O-])o1,53.3 µM (inactive)
3,CC(=O)Nc1ccc2nc(NC(=O)c3ccc([N+](=O)[O-])o3)sc2c1,> 119 µM (inactive)
4,O=C(NCc1cccnc1)c1ccc([N+](=O)[O-])o1,18.9 µM (inactive)
5,CCn1cc(C(=O)O)c(=O)c2cnc(N3CCN(C(=S)Nc4ccccc4C(F)(F)F)CC3)nc21,35.5 µM (inactive)
6,N#Cc1c(NC(=O)c2ccc([N+](=O)[O-])o2)sc2c1CCC2,17.8 µM (inactive)
7,NC(=O)c1ccsc1NC(=O)COC(=O)c1ccc([N+](=O)[O-])o1,5.83 µM
8,O=C(Nc1ncccn1)c1ccc([N+](=O)[O-])o1,7.54 µM
9,O=C(Nc1cccc(NC(=O)c2ccccc2Cl)c1)c1ccc([N+](=O)[O-])o1,> 13.2 µM (inactive)
10,C=CCn1c(Sc2ncc([N+](=O)[O-])s2)n[nH]c1=O,14.8 µM (inactive)
11,Cc1cccnc1NC(=O)c1ccc([N+](=O)[O-])o1,19.6 µM (inactive)
12,Cc1ccc2nc(/C(C#N)=C\c3ccc([N+](=O)[O-])o3)[nH]c2c1,9.42 µM
